NSD2 inh: inhibitors of human histone methyltransferase NSD2. inhibition, % at 12.5 µM. 310,000 tested, 0.54% active. NSD2 peptide methylation, AlphaScreen, 120 min. AID 743445. O96028; in the data active = inhibition above about 50%
Casp6 inh: blocks human caspase-6 cleavage activity; purified caspase-6, Z-VEID-R110 cleavage fluorescence; inhibition, % at 12.5 µM; 350,000 tested, 0.53% active;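 active = mean inhibition across replicates at least about 35%, with every replicate also reaching that limit, limit read from the data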;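 note: 0% = median of neutral control wells and 100% = no fluorescence left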
SIRT5 inh: sirtuin-5 (human) deacylase inhibition | Purified SirT5, succinyl-peptide AMC, trypsin-coupled fluorescence | inhibition, % at 15 µM | 330,000 tested, 1.1% active | AID 652115; in the data active = inhibition above about 15%
FGF22 binding: FGF22 (human) thermal shift binding; Q9HCT0; recombinant FGF22 thermal shift, SYPRO orange fluorescence; percent of sucrose octasulfate shift, DMSO zero; activity (Tm shift, normalised), % at 9.99 µM; 340,000 tested, 1.5% active;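 active = mean Tm shift, scaled 0 neutral to 100 positive control, at about 1.3% or above, every replicate too, limit read from the data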
UCH37 DUB inh: human UCH37 deubiquitinating enzyme inhibition | Q9Y5K5 | purified proteasome/UCH37, Ub-AMC cleavage fluorescence | inhibition, % (test concentration not listed) | 330,000 tested, 0.33% active | AID 588478;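 active = mean inhibition over replicate wells above about 20%, limit read from the data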;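 note: 0% = compound-free wells with enzyme and 100% = wells lacking proteasome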
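Test system – human UCH37 enzyme supplied as purified proteasome complex · Incubation – 30 min preincubation with enzyme, 25 min cleavage at room temperature · Detection – AMC fluorescence from Ub-AMC cleavage, excitation 355 nm, emission 460 nm · Benchmarks – no-proteasome wells (full inhibition) and compound-free wells (no inhibition)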
* hit, by the source's call; . = no result given. An excerpt weighted towards active compounds, which were near 2.6% of everything screened.

SMILES	NSD2 inh	Casp6 inh	SIRT5 inh	FGF22 binding	UCH37 DUB inh
Cc1cc(C)c2c(c1)NC(C(=O)O)C1CC=CC21 (configuration not stated)	31	64*	18*	0	-1
CC(=O)Nc1ccc(/C=N/NC(=O)c2cccc(S(=O)(=O)N3CCOCC3)c2)cc1	-2	2	0	0	.
Nc1nc2ccc(S(=O)(=O)N3CCCCC3)cc2s1	.	-2	-2	0	7
COc1ccc(CN(C)C[C@H]2Oc3c(NS(=O)(=O)c4ccc(Cl)cc4)cccc3C(=O)N([C@@H](C)CO)C[C@H]2C)cc1	.	1	-4	0	.
Cc1ccc(C(=O)NN=C/C=C/c2ccccc2)o1	.	.	.	.	21*
S=C(NCc1ccccn1)Nc1ccccc1	-5	0	0	44*	0
O=C(N/C(=C/c1ccco1)C(=O)N1CCOCC1)c1ccc([N+](=O)[O-])cc1	0	-2	1	0	7
CC1C/C(=C/c2ccco2)C(=O)/C(=C/c2ccco2)C1 (configuration not stated)	.	.	.	.	7
O=C(Nc1ccc(F)cc1)N1CC(=O)N2[C@@H](CO)[C@@H](c3ccc(-c4cccc(F)c4)cc3)[C@@H]2C1	.	4	2	0	.
COc1ccc(S(=O)(=O)N(C)C[C@@H]2OCCCC[C@H](C)Oc3ccc(NC(=O)Nc4cccc5ccccc45)cc3C(=O)N([C@@H](C)CO)C[C@H]2C)cc1	.	0	-2	1	.
C=CCNC(=O)COC(=O)c1cc(S(=O)(=O)N2CCCCC2)ccc1Cl	1	-2	-3	43*	0
Cc1ccc(N2CN=c3sc(=Cc4ccccn4)c(=O)n3C2)cc1	.	.	.	.	9
COc1cccc(C=NNC(=O)c2cc3cc([N+](=O)[O-])ccc3s2)c1O	.	.	.	.	24*
C[C@H]1CN([C@@H](C)CO)C(=O)c2cc(NC(=O)C3CC3)ccc2O[C@@H]1CN(C)S(=O)(=O)c1ccc(Cl)cc1	.	-1	-5	0	.
Cc1oc(-c2ccccc2Cl)nc1CN1CCCCC1c1cccnc1 (configuration not stated)	-4	-3	-23	43*	-1
Cc1cccc(N(CC(=O)NN=Cc2ccc(OCC(=O)NCc3ccco3)cc2)S(C)(=O)=O)c1C	.	.	.	.	3
CN1C(=O)c2cc(NC(=O)c3cccs3)ccc2OC[C@H]2O[C@H](CC(=O)N3CCOCC3)CC[C@H]21	.	5	2	0	.
CCC/C(O)=C1\C(=O)CCCC1=NCCc1c(C)[nH]c2ccccc12	7	-2	25*	0	1
COc1ccc(/C=C/C(=O)c2ccc(OC)cc2OC)cc1	.	-1	-1	0	5
COC(=O)c1cc(NC(=O)c2cccs2)ccc1N1CCOCC1	0	-1	2	43*	7
CCCN1C[C@H](C)[C@@H](OC)CN(C)C(=O)c2cc(NS(=O)(=O)c3cn(C)cn3)ccc2OC[C@H]1C	.	3	-2	0	.
Cc1ccc(C)c(SCC(=O)OCC(=O)NCc2ccccc2)c1	-1	2	1	44*	-1
c1ccc2nc(SCc3cn4ccccc4n3)cnc2c1	4	-2	0	43*	7
CC(C)(C)c1ccc(NC(=O)c2ccccc2)c([N+](=O)[O-])c1	4	3	3	44*	1
N/C(=N\OC(=O)c1ccco1)c1ccccn1	3	1	-2	43*	0
SMILES	NSD2 inh	Casp6 inh	SIRT5 inh	FGF22 binding	UCH37 DUB inh
CN(C)c1ccc(C(CNC(=O)c2ccccc2F)c2c[nH]c3ccccc23)cc1 (configuration not stated)	2	-5	-2	0	26*
COC(=O)CCN(Cc1ccccc1)S(=O)(=O)c1ccccc1Br	.	3	-12	0	3
O=C(Nc1nccs1)c1ccc(Cl)cc1[N+](=O)[O-]	.	0	-3	0	3
CCOC(=O)N(C)C[C@@H]1OCc2ccccc2-c2ccccc2C(=O)N([C@@H](C)CO)C[C@H]1C	.	-2	25*	0	.
CCCN1CCC(NC(=O)Nc2ccc([N+](=O)[O-])cc2)CC1	11	-5	17*	0	3
CNC(=O)C[C@@H]1C(=O)N(CCc2ccccc2)CC1(C)C	.	-3	.	43*	.
C[C@H]1CN([C@@H](C)CO)C(=O)Cc2cc(NS(=O)(=O)c3ccc(Cl)cc3)ccc2O[C@@H]1CN(C)Cc1ccc(Cl)c(Cl)c1	.	.	15*	0	.
O=C(c1ccc(F)cc1)N1CC(=O)N2[C@H](CO)[C@@H](c3ccc(C#CC4CCCCC4)cc3)[C@H]2C1	.	2	6	.	.
C[C@@H]1CN([C@@H](C)CO)C(=O)Cc2cc(NS(=O)(=O)c3ccc(F)cc3)ccc2O[C@H]1CN(C)S(=O)(=O)c1ccc(F)cc1	.	2	6	-1	.
CC(C)Cn1cnc2c1c(=O)n(CC(=O)N(C)C)c(=O)n2Cc1ccccc1	2	-2	0	44*	-3
COc1ccc(-n2nnnc2SCC(=O)c2ccc3c(c2)OCCO3)c(OC)c1	-2	1	27*	0	1
CCCn1c(=O)c2sccc2n2c(CCCC(=O)NCc3ccco3)nnc12	17	58*	1	0	4
C[C@@H]1CCCCO[C@@H](CN(C)C(=O)Cc2ccccc2)[C@@H](C)CN([C@H](C)CO)C(=O)c2cc(NC(=O)Nc3ccc(C(F)(F)F)cc3)ccc2O1	.	-2	4	0	.
O=C(c1ccccc1NS(=O)(=O)c1ccc([N+](=O)[O-])cc1[N+](=O)[O-])N1O[C@@H]2C=C[C@H]1C2	.	37*	-1	.	-13
CCCNC(=O)Nc1ccc2c(c1)OC[C@H](C)N(C(=O)C1CCC1)C[C@H](C)[C@H](OC)CN(C)C2=O	.	2	-3	0	.
Nc1c(C(=O)NCc2cccs2)nnn1CC(=O)Nc1cccc(Cl)c1	-1	-1	-5	43*	-1
On1nnc2ccc(C(F)(F)F)cc21	8	-2	0	43*	2
CN1CCN(C(=O)C[C@@H]2CC[C@@H]3[C@H](COc4ccc(NC(=O)c5ccc(F)c(F)c5)cc4C(=O)N3C)O2)CC1	.	2	2	0	.
CC12C(=NO)C3C4CC5C3C(=NO)C1C5C42 (configuration not stated)	.	.	.	.	1
CCCCCc1ccc(-c2cn(CCCOCc3ccccc3)nn2)cc1	.	6	-1	4.2*	4
Cc1ccc2oc(Nc3nc(C)c(C)c(C)n3)nc2c1	.	4	0	0	5
O=C1NC(=Nc2ccccc2Cl)S/C1=C\c1cc([N+](=O)[O-])ccc1O	16	17	6	0	.
O=C(C[C@H]1C[C@H]2c3cc(NC(=O)C4CCOCC4)ccc3O[C@H]2[C@H](CO)O1)NCCc1ccccc1	.	1	-2	0	.
